OX1R antag-1: antagonists of human orexin 1 receptor | CHO/OX1R cells, Fluo-8 calcium fluorescence, orexin A | 0.43% of 330,000 active | O43613 | inhibition, % at 5 µM;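 active means inhibition above its plate's threshold, mean inhibition of all tested compounds on the plate plus 3 SD, cut at about 37% in these data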;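 further: 0% = orexin A challenge wells and 100% = SB-334867-A antagonist wells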
Target sequence (O43613 whole entry, looked up): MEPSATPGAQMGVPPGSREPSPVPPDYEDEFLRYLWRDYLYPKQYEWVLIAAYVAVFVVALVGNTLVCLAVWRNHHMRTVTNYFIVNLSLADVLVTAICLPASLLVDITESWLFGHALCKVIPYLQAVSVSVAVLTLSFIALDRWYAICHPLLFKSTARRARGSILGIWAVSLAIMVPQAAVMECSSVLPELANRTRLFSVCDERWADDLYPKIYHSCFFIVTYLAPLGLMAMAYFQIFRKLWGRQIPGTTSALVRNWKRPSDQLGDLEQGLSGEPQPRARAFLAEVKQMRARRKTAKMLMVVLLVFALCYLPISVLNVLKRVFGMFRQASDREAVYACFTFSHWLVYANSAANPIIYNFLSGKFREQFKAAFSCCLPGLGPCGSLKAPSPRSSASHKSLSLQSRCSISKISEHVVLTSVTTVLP
CHO parental Ca: counter-screen for OX1R antagonists: effect in parental CHO cells | parental CHO-K1, ATP-induced calcium, Fluo-8 fluorescence | inhibition, % at 5.6 µM | 0.63% of 330,000 active;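 active means inhibition above that plate's mean sample inhibition plus 3 SD, cut at about 26% in these data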;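 further: 0% = ATP-challenged DMSO wells and 100% = DMSO wells without ATP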
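Assay system: untransfected parental CHO cell line. Also added: ATP agonist challenge. Dosing: one dose, 5.6 µM nominal. Measured by: Fluo-8 fluorescence. Read-out: % inhibition. Benchmarks: ATP wells versus no-ATP DMSO wells. Repeats: no replicates.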
GalR3 antag: human GalR3 antagonism. O60755. HEK293 GalR3-CNG cAMP membrane potential fluorescence; galR3 body fused to GalR1 C-terminus. inhibition, % at 3 µM. 0.44% of 360,000 active;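 active means inhibition above the screen-wide average plus 3 SD, cut at about 13% in these data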;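 further: forskolin and galanin both at EC90 stimulate the cells; cAMP rise reported by CNG channel membrane potential dye signal; 0% = forskolin plus galanin with DMSO and 100% = forskolin alone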
OX1R antag-2: OX1R (human) antagonism; 1.8% of 330,000 active; O43613; OX1R-expressing cells, FRET antagonist read-out; inhibition, % at 6.6 µM; AID 485270; in the data active means inhibition mostly above about 38%, no sharp cut-off; inactive means mostly below about 40%;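 further: 0% = agonist challenge alone and 100% = reference antagonist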
GPR7 antagonist: human neuropeptides B/W receptor 1 antagonism; P48145; GPR7-expressing cells, fluorescence antagonist assay; inhibition, % at 4.4 µM; 1.1% of 290,000 active; AID 1861; in the data active means inhibition above about 16%, passing the limit was not always enough;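 further: cells stimulated with the agonist NPW; 0% = agonist with vehicle and 100% = vehicle without agonist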
* hit, by the source's call; / = no result given. Sampled rows, rich in hits. Any-hit rate of the full collection: about 3.1%.

SMILES	OX1R antag-1	CHO parental Ca	GalR3 antag	OX1R antag-2	GPR7 antagonist
Cn1cc(C(=O)N/N=C/c2c(O)ccc3ccccc23)ccc1=O	-12	-12	-8	39*	-3
O=C1c2ccc([N+](=O)[O-])cc2C(=O)N1CNc1ccccn1	-6	13	-1	61*	-24
C[N+]1(CC(=O)OCCCC2CCCCC2)CCCC1	3	-1	7	6	-11
CN(C)c1ccc(-c2nnc(-c3ccccc3F)o2)cc1	-5	-7	-8	51*	2
O=C1C2C3C=CC(C3)C2C(=O)N1c1ccccc1OS(=O)(=O)c1ccccc1 (stereo not drawn)	5	-16	-9	71*	-11
CCCCc1c(-c2ccccc2OC)ncn1Cc1cccc(F)c1	/	/	-8	/	/
CC(NCc1cccc(OCc2ccccc2)c1)C(O)c1ccccc1 (stereo not drawn)	-29	-5	-4	6	5
O=C(COC(=O)c1ccc(Cl)nc1)Nc1cc(S(=O)(=O)N2CCOCC2)ccc1Cl	-7	-10	-3	7	/
COc1ccc(CCNC(=O)c2cccs2)cc1OC	3	-1	-5	10	-2
Cc1cc(C)c2cc(C#N)c(N3CCCN(C(=O)c4cnccn4)CC3)nc2c1	-13	-11	-3	51*	-5
Cc1cccc(NC(=O)CSc2nnc(NC(=O)c3ccco3)s2)c1	-25	-15	-7	19	-12
Cc1c(C(=O)Nc2ccccn2)oc2ccccc12	2	-7	-10	52*	-1
COc1cc(/C=C2/SC(N)=NC2=O)ccc1Oc1ccc([N+](=O)[O-])cc1[N+](=O)[O-]	1	-8	-6	5	5
CCN(CC)CCN(C(=O)/C=C/c1cccs1)c1nc2ccc(F)cc2s1	-14	-15	-5	18	11
O=S(=O)(Nc1nc2ccccc2nc1NCc1ccco1)c1ccccc1	-16	-9	-3	20	-7
COc1ccc(NC(=O)C2CCCN2S(=O)(=O)c2cccc3cccnc23)cc1OC (stereo not drawn)	-9	-7	7	31	-12
O=C1C(Cl)=C(NS(=O)(=O)c2ccc([N+](=O)[O-])cc2)C(=O)c2ccccc21	0	12	0	45*	3
COc1cccc2c1C(=O)c1c(O)c3c(c(O)c1C2=O)C[C@](O)(C(C)=O)C[C@H]3O[C@@H]1C[C@@H](N)[C@@H](O)[C@@H](C)O1	4	10	5	49*	/
CCc1ccc(N2C(=O)CC(N3CCN(Cc4ccc5c(c4)OCO5)CC3)C2=O)cc1 (stereo not drawn)	-20	7	-5	17	-4
CC(=O)c1cccc(CN2CCN(CCc3ccccc3)C(CCO)C2)c1 (stereo not drawn)	-28	-17	5	21	6
COC(=O)Nc1ccc(S(=O)(=O)N2CCC(C)CC2)cc1	1	-8	-5	12	11
O=C(c1ccc(F)cc1)N1CCC(C(=O)N2CCN(S(=O)(=O)c3cccc([N+](=O)[O-])c3)CC2)CC1	-15	13	-5	35	/
COCC1CCN(C(=O)c2cc(COc3ccc4ncccc4c3)on2)CC1	21	42*	-6	22	-10
O=c1cc(-c2ccsc2)oc2ccccc12	-28	10	-5	12	/
CCN(CC)c1ccc(-n2cc3c(=O)n(C)c(=O)n(C)c3c2)cc1	12	-15	-4	74*	0
SMILES	OX1R antag-1	CHO parental Ca	GalR3 antag	OX1R antag-2	GPR7 antagonist
COc1ccc(CN(C)C(=O)C(CCSC)NS(=O)(=O)c2ccc3c(c2)OCCO3)c(OC)c1OC (stereo not drawn)	/	/	-3	/	/
COCCCn1[nH]c2c3c(ccc2c1=O)C(=O)c1ccccc1C3=O	-10	-13	-3	75*	3
COC(=O)Cn1c(=O)c2c(nc3n2CC(C)CN3CCc2ccccc2)n(C)c1=O (stereo not drawn)	/	/	-7	/	3
N#Cc1ccc2nc(-c3ccc(CN4CCC(c5nc6ccccc6[nH]5)CC4)cc3)c(-c3ccccc3)nc2c1	/	/	-1	/	/
Clc1nc(Nc2ccc(N3CCOCC3)cc2)c2ccccc2n1	-4	-9	-4	70*	4
CC(C)Sc1nc(-c2cccs2)nc2cc(Cl)ccc12	/	/	-5	/	/
COc1cc(/C=C2/SC(=O)NC2=O)ccc1Oc1ccc([N+](=O)[O-])cc1[N+](=O)[O-]	-14	-1	-1	47*	-8
Cc1cc(/C=C2/C(=O)N(C)C(=S)N2C)ccc1N1CCCC1	65*	42*	-3	6	-12
COc1ccc(C(NC(=O)c2cc(OC)ccc2OC)c2ccccc2)cc1 (stereo not drawn)	-5	0	-9	15	-4

Assay outcomes deposited in PubChem BioAssay by The Scripps Research Institute Molecular Screening Center.
